Data taken from ChEMBL document CHEMBL1128689, “Vinyl sulfones as mechanism-based cysteine protease inhibitors” (J Med Chem, 1995).

Assays:
[1] = biological target: T1, Procathepsin L (Homo sapiens, UniProt P07711); experiment: Compound is evaluated for inhibition kinetic constant (kobs/[I], 1/M.1/s) for cathepsin L
Procedure, shortened: (§1)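 Fluorescence increase (ex 380, em 450 nm) followed 5 min or to ≤1% activity. kobs by first-order fit at ≥6 inhibitor levels near Ki, fit to saturation equation; Ki = Ki app/(1+[S]/Km); duplicates.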
Target sequence in this assay (P07711 114-333 limits assumed): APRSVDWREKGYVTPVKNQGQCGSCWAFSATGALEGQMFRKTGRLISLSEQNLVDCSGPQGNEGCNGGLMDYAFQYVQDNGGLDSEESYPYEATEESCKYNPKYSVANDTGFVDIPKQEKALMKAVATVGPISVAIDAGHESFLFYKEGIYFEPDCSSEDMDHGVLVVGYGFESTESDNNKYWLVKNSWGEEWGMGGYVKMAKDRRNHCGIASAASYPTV

[2] = biological target: Cruzipain (Trypanosoma cruzi) (UniProt P25779); experiment: Compound is evaluated for inhibition kinetic constant (kobs/[I], 1/M.1/s) for Cruzaine
Chain of Cruzipain (Trypanosoma cruzi) (P25779 123-467 limits assumed): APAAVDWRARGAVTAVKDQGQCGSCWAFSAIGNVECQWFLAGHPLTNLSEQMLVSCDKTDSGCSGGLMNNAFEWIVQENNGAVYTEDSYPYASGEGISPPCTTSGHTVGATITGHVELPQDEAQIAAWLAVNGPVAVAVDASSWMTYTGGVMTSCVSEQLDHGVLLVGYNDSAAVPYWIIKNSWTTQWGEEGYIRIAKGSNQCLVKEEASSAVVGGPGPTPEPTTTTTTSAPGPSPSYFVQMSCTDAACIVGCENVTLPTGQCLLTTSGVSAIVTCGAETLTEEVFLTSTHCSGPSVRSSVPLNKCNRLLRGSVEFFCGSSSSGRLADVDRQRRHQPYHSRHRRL
Procedure, shortened: (§2)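 Enzyme (~1-5 nM) starts the reaction with substrate and inhibitor present. Fluorescence ex 380/em 450 nm for 5 min. kobs from first-order fits at ≥6 inhibitor concentrations; Ki app corrected by 1+[S]/Km; second-order constant from 1/kobs vs 1/[I] slope; duplicates.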

[3] = biological target: T2, Cathepsin B (Homo sapiens, UniProt P07858); experiment: Compound is evaluated for inhibition kinetic constant (kobs/[I], 1/M.s) for cathepsin B
Procedure, shortened: (§3)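 Cathepsin B, ~5-10 nM, added to 50 mM phosphate pH 6.0, 2.5 mM EDTA, 2.5 mM DTT, 50 μM Z-Arg-Arg-AMC (Km 190 μM), DMF <1%, 25 °C. Fluorescence ex 380/em 450 nm over 5 min. kobs by first-order fit at ≥6 inhibitor concentrations; kirr and Ki app from saturation fit, Ki = Ki app/(1+[S]/Km); kirr/Ki also from 1/kobs vs 1/[I]; duplicates.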

[4] = biological target: T3, Cathepsin K (Homo sapiens) (UniProt P43235); experiment: Compound is evaluated for inhibition kinetic constant (kobs/[I], 1/M.1/s) for cathepsin O2
T3 sequence (whole entry): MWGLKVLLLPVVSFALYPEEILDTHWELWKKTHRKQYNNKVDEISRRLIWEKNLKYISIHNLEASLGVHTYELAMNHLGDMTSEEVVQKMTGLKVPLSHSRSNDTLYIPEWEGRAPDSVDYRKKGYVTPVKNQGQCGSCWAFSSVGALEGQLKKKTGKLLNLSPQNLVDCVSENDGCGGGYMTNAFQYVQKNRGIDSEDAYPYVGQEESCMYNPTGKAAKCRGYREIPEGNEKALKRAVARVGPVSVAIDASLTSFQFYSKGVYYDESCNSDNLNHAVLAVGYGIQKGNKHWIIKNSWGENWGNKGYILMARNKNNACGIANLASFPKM
Procedure, shortened: (§4)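 Read at ex 380/em 450 nm for 5 min. Progress curves fit first-order for kobs at ≥6 inhibitor concentrations; kinact and Ki app from saturation fit, Ki corrected for substrate; ratio also from double-reciprocal slope; duplicates.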

[5] = biological target: T4, Cathepsin S (Homo sapiens, UniProt P25774); experiment: Compound is evaluated for inhibition kinetic constant (kobs/[I], 1/M.1/s) for cathepsin S
Procedure, shortened: (§5)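 Fluorescence ex 380/em 450 nm, 5 min or to ≤1% activity. kobs from first-order fits, ≥6 inhibitor levels near Ki, fit to saturation equation; Ki corrected by 1+[S]/Km; duplicates.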
Target sequence in this assay (P25774 115-331 limits assumed): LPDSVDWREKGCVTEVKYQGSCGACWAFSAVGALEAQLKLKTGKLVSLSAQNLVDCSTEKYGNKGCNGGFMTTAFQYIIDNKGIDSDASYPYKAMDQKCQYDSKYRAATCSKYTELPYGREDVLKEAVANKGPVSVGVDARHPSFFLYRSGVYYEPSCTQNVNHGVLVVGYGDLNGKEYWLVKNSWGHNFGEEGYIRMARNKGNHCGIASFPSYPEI

[6] = biological target: T5, Calpain-1 catalytic subunit (Homo sapiens) (UniProt P07384); experiment: Compound is evaluated for inhibition kinetic constant (kobs/[I], 1/M.1/s) for calpain 1
T5 sequence (whole entry): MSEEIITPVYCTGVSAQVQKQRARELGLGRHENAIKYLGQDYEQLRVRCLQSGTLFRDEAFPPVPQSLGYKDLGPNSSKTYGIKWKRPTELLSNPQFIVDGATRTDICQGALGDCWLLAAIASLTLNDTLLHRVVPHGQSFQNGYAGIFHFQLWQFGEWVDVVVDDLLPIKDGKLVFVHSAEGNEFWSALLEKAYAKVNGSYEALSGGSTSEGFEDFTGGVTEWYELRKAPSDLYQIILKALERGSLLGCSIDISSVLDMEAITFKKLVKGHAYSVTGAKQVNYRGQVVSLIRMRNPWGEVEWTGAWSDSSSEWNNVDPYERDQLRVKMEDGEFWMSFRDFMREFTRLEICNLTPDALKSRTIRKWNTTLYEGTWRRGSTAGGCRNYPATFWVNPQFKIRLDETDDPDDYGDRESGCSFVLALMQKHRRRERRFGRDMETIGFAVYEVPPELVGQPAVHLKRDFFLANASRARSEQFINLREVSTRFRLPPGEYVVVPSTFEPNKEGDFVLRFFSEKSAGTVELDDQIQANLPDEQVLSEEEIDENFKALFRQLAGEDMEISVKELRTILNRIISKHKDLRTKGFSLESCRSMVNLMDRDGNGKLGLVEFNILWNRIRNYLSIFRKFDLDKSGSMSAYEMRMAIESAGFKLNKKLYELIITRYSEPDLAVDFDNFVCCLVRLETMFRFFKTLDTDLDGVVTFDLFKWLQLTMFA
Procedure, shortened: (§6)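 Enzyme ~20 nM is added last to substrate plus inhibitor at 25 °C. Fluorescence ex 380/em 450 nm for 5 min or until ≤1% activity. Progress curves fit first-order to kobs; reported as kobs/[I]; duplicate runs.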

[7] = biological target: T2, Cathepsin B; experiment: Compound is evaluated for inhibition kinetic constant Kirr for the cathepsin B; procedure, shortened: as §3
[8] = biological target: T2, Cathepsin B; experiment: Ratio of inhibition kinetic constants kirr and Ki against Cathepsin B; procedure, shortened: as §3
[9] = biological target: T2, Cathepsin B; experiment: Compound is evaluated for inhibition kinetic constant Ki for the cathepsin B; procedure, shortened: as §3
[10] = biological target: T6, Calpain-2 catalytic subunit (Homo sapiens) (UniProt P17655); experiment: Compound is evaluated for inhibition kinetic constant (kobs/[I], 1/M.1/s) for Calpain 2; procedure, shortened: as §6
T6 sequence (whole entry): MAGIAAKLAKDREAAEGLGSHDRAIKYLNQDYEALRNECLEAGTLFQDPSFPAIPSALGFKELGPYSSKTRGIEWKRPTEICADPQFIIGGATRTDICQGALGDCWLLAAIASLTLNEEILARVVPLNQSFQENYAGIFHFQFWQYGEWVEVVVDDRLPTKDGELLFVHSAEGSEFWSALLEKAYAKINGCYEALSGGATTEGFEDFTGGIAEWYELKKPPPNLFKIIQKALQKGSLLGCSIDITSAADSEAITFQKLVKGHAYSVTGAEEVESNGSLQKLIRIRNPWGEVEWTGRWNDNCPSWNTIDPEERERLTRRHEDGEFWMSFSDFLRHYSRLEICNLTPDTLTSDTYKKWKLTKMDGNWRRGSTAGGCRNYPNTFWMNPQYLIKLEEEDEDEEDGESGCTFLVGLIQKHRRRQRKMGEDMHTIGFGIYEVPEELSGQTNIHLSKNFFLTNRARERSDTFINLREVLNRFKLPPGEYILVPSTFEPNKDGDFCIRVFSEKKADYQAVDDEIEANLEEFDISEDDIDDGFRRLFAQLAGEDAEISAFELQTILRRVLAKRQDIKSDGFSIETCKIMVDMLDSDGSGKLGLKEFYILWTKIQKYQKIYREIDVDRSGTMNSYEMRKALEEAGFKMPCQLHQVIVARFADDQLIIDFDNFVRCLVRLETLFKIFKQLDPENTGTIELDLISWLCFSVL

[11] = biological target: T1, Procathepsin L; experiment: Compound is evaluated for inhibitory potency against cathepsin L; procedure, shortened: as §1
Target sequence in this assay (P07711 whole entry): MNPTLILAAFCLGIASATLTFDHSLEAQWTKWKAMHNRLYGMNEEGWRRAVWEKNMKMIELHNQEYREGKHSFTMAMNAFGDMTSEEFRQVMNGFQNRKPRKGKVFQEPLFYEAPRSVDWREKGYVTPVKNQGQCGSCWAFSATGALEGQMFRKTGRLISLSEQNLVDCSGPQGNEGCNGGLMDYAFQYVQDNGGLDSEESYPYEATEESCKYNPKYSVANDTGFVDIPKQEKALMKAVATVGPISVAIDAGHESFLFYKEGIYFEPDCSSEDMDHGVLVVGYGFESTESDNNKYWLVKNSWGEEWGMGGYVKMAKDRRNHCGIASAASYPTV

[12] = biological target: T1, Procathepsin L; experiment: Compound is evaluated for inhibition kinetic constant Kinact for the cathepsin L; procedure, shortened: as §1
Target sequence in this assay (P07711 114-333 limits assumed): as the sequence (P07711 114-333 limits assumed) above

[13] = biological target: Cruzipain (Trypanosoma cruzi) (UniProt P25779); experiment: Compound is evaluated for inhibition kinetic constant Kinact for the Cruzaine; procedure, shortened: as §2
[14] = biological target: Cruzipain (Trypanosoma cruzi) (UniProt P25779); experiment: Ratio of inhibition kinetic constants kinact and Ki against Cruzaine; procedure, shortened: as §2
[15] = biological target: T4, Cathepsin S; experiment: Compound is evaluated for inhibition kinetic constant Kinact for the cathepsin S; procedure, shortened: as §5
Target sequence in this assay (P25774 115-331 limits assumed): as the sequence (P25774 115-331 limits assumed) above

[16] = biological target: T4, Cathepsin S; experiment: Compound is evaluated for inhibitory potency against cathepsin S; procedure, shortened: as §5
Target sequence in this assay (P25774 whole entry): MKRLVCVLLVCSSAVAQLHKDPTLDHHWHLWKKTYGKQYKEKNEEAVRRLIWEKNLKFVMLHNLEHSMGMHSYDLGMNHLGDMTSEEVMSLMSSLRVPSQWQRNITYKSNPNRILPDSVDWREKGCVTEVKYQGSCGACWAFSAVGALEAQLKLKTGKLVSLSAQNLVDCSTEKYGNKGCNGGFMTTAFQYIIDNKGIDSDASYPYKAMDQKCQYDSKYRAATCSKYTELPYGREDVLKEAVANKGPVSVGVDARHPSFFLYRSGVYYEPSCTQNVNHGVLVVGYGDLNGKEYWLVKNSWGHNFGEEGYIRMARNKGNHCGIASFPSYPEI

[17] = biological target: Cruzipain (Trypanosoma cruzi, UniProt P25779); experiment: Compound is evaluated for inhibitory potency against Cruzaine; procedure, shortened: as §2
Chain of Cruzipain (P25779 whole entry): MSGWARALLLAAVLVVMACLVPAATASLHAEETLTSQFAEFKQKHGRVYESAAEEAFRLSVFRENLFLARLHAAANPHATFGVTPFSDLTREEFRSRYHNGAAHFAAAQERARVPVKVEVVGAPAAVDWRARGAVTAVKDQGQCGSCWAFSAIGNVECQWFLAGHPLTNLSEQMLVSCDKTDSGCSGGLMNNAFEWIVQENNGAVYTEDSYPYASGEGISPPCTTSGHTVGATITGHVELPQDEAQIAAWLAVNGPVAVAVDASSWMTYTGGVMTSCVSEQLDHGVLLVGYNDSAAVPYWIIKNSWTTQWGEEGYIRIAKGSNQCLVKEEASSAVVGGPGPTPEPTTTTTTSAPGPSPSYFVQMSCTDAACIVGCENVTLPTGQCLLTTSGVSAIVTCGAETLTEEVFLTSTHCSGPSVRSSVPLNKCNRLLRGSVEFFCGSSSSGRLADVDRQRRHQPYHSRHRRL

[18] = biological target: T2, Cathepsin B; experiment: Compound is evaluated for inhibitory potency against cathepsin B; procedure, shortened: as §3
[19] = biological target: T1, Procathepsin L; experiment: Ratio of inhibition kinetic constants kinact and Ki against Cathepsin L; procedure, shortened: as §1
Target sequence in this assay (P07711 114-333 limits assumed): as the sequence (P07711 114-333 limits assumed) above

[20] = biological target: T7, Cathepsin K (Homo sapiens, UniProt P43235); experiment: Compound is evaluated for inhibitory potency against cathepsin O2; procedure, shortened: as §4
T7 sequence (P43235 whole entry): T3 sequence (whole entry)

[21] = biological target: T4, Cathepsin S; experiment: Ratio of inhibition kinetic constants kinact and Ki against Cathepsin S; procedure, shortened: as §5
Target sequence in this assay (P25774 115-331 limits assumed): as the sequence (P25774 115-331 limits assumed) above

[22] = biological target: T3, Cathepsin K (Homo sapiens); experiment: Compound is evaluated for inhibition kinetic constant Kinact for the cathepsin O2; procedure, shortened: as §4
[23] = biological target: T3, Cathepsin K (Homo sapiens); experiment: Ratio of inhibition kinetic constants kinact and Ki against Cathepsin O2; procedure, shortened: as §4

O=C(NC(=O)[C@H](Cc1ccccc1)NC(=O)[C@H](CCc1ccccc1)N/C=C/S(=O)(=O)CCc1ccccc1)NN1CCOCC1
k obs / 1 [1]: 340000 M⁻¹ s⁻¹ | k obs / 1 [2]: 180000 M⁻¹ s⁻¹ | k obs / 1 [3]: 29000 M⁻¹ s⁻¹ | k obs / 1 [4]: 28500 M⁻¹ s⁻¹ | k obs / 1 [5]: 4.7e+06 M⁻¹ s⁻¹

CSCC[C@H](NC(=O)[C@H](CC(C)C)NC(=O)[C@H](CC(C)C)NC(C)=O)C(=O)/C=C/S(=O)(=O)c1ccccc1
k obs / 1 [1]: 880000 M⁻¹ s⁻¹ | k obs / 1 [2]: 110000 M⁻¹ s⁻¹ | k obs / 1 [3]: 0 M⁻¹ s⁻¹ | k obs / 1 [4]: 25000 M⁻¹ s⁻¹ | k obs / 1 [6]: 5600 M⁻¹ s⁻¹

CS(=O)(=O)/C=C/N[C@@H](CCc1ccccc1)C(=O)N[C@@H](Cc1ccccc1)C(=O)NC(=O)NN1CCOCC1
k obs / 1 [1]: 8700 M⁻¹ s⁻¹ | k obs / 1 [2]: 22000 M⁻¹ s⁻¹ | k obs / 1 [3]: 5100 M⁻¹ s⁻¹ | k obs / 1 [4]: 6540 M⁻¹ s⁻¹ | k obs / 1 [5]: 1.2e+06 M⁻¹ s⁻¹

O=C(NC(=O)[C@H](Cc1cc(I)c(O)c(I)c1)NC(=O)[C@H](CCc1ccccc1)N/C=C/S(=O)(=O)c1ccccc1)NN1CCOCC1
kirr [7]: 0.36 s⁻¹ | Ratio [8]: 1.08e+06 | Ki [9]: 340 nM

CC(=O)N[C@@H](CC(C)C)C(=O)N[C@@H](CC(C)C)C(=O)N[C@@H](CCS(C)(=O)=O)C(=O)/C=C/S(=O)(=O)c1ccccc1
k obs / 1 [1]: 1.5e+06 M⁻¹ s⁻¹ | k obs / 1 [2]: 104000 M⁻¹ s⁻¹ | k obs / 1 [3]: 0 M⁻¹ s⁻¹ | k obs / 1 [4]: 22700 M⁻¹ s⁻¹ | k obs / 1 [10]: 24300 M⁻¹ s⁻¹ | k obs / 1 [6]: 8400 M⁻¹ s⁻¹

O=C(NC(=O)[C@H](Cc1ccc2ccccc2c1)NC(=O)[C@H](CCc1ccccc1)N/C=C/S(=O)(=O)c1ccc2ccccc2c1)NN1CCOCC1
kirr [7]: 0.061 s⁻¹ | Ki [11]: 18 nM | K inact [12]: 0.14 s⁻¹ | K inact [13]: 0.046 s⁻¹ | Ratio [14]: 1.04e+06 | K inact [15]: 0.1 s⁻¹ | Ki [16]: 1.8 nM | Ki [17]: 48 nM | Ki [18]: 150 nM

CC(C)C[C@H](NC(=O)[C@H](CCc1ccccc1)N/C=C/S(=O)(=O)c1ccccc1)C(=O)NC(=O)NN1CCOCC1
kirr [7]: 0.17 s⁻¹ | Ki [11]: 720 nM | Ratio [19]: 387000 | Ki [20]: 230 nM | K inact [12]: 0.28 s⁻¹ | Ratio [21]: 2.63e+07 | K inact [13]: 0.13 s⁻¹ | Ratio [14]: 620000 | Ratio [8]: 4250 | K inact [22]: 0.17 s⁻¹ | K inact [15]: 0.16 s⁻¹ | Ki [16]: 5.9 nM | Ki [17]: 220 nM | Ki [18]: 39000 nM | Ratio [23]: 773000
